EP2 antag: human EP2 receptor antagonists, primary screen, TR-FRET cAMP, C6 glioma cells; Prostaglandin E2 receptor EP2 subtype (Homo sapiens), P43116; C6 glioma cells expressing human EP2; cells stimulated with saturating PGE2; inhibition, % at 25 µM; 260,000 tested, 0.52% active;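 active means percent inhibition above 40 after rounding to a whole number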;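 further: rat C6 glioma host cells with rolipram phosphodiesterase inhibitor present; the protocol text gives 20 µM as final concentration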
Target sequence (P43116 whole entry, looked up): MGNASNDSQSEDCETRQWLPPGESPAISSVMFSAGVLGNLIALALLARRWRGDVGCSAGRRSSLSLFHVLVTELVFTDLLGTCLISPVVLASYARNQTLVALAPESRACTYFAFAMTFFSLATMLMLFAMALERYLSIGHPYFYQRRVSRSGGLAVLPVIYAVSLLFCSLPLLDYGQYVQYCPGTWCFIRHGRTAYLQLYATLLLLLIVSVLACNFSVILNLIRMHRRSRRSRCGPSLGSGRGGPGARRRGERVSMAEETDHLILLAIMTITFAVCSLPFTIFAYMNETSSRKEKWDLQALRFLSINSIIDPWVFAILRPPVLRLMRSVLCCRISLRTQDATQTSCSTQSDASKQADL
NPY1 pot ag: NPY-Y1 receptor potentiators or agonists, primary screen, cell-based | AID 1304, 2008 | Neuropeptide Y receptor type 1 (Homo sapiens), P25929 | NPY-Y1 expressing cells, potentiator/agonist activation | 220,000 tested, 0.37% active | activation, % at 3.6 µM; in the data active means activation above about 33%, passing the limit was not always enough;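 further: cells stimulated with NPY at EC10 then isoproterenol at EC100; 0% = low agonist plus stimulus and 100% = saturating agonist plus stimulus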
NPY2 pot ag: NPY-Y2 potentiators or agonists, primary screen, cell-based; Neuropeptide Y receptor type 2 (Homo sapiens), P49146; cells expressing NPY-Y2, potentiator/agonist read-out; activation, % at 3.6 µM; 220,000 tested, 0.45% active; AID 1359, 2008; in the data active means activation above about 27%;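 further: cells stimulated with NPY near EC25 plus isoproterenol at EC100; 0% = vehicle plus submaximal agonist and 100% = vehicle plus saturating agonist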
EP2 mod: EP2 receptor modulators, cAMP readout, primary screen, cell-based, HTRF cAMP, PGE2 stimulation; EP2-expressing cells, cAMP HTRF FRET, PGE2 co-stimulation; induction, % at 25 µM; 260,000 tested, 0.83% active;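 active means compounds whose cAMP rise, as percent of the full-agonist control response, exceeds 60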;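 further: rat C6 glioma line stably carrying human EP2 under a CMV promoter; the protocol text gives 20 µM as final concentration; 100% = response of wells given 1 µM PGE2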
NPY-Y2 antag: NPY-Y2 receptor antagonists, primary screen, cell-based; NPY-Y2 expressing cells, antagonist mode; AID 793, 2007; 140,000 tested, 0.99% active; inhibition, % at 2.7 µM; Neuropeptide Y receptor type 2 (Homo sapiens), P49146; in the data active means inhibition above about 17%;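 further: 0% = vehicle with agonist challenge and 100% = reference antagonist with challenge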
NPY Y1 blocker: NPY-Y1 receptor antagonists, primary screen, cell-based. HEK293-CNG Y1 cells, membrane potential fluorescence; NPY at EC95, then isoproterenol. AID 1040, 2008. 200,000 tested, 1% active. inhibition, % at 3.6 µM;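 active means inhibition above the campaign mean inhibition of all tested compounds plus 3 SD, cut at about 20% in these data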;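 further: 0% = DMSO wells given NPY plus isoproterenol and 100% = isoproterenol alone without NPY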
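Test system – HEK293 Y1/CNG channel cell line · Also added – NPY agonist 25 nM, then isoproterenol 1 µM plus Ro 20-1724 25 µM · Compound dosing – one concentration, 3.6 µM, in 0.4% DMSO · Schedule – compound incubation 1 h at room temperature, readout 45 min post-stimulation · Technique – fluorescence, membrane potential probe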
The depositor's hits bear a star; · = no result shown. Hits are enriched below; roughly 2.8% of the tested compounds scored in any of these assays.

SMILES | EP2 antag | NPY1 pot ag | NPY2 pot ag | EP2 mod | NPY-Y2 antag | NPY Y1 blocker
C=CCSC(=C(C#N)C#N)c1cc2c([nH]1)CCCC2 | 3 | 35* | 43* | 2 | -2 | -10
Cc1cc(C)nc(N2CCC(CNC(=O)CCn3ncc4ccccc43)CC2)n1 | 2 | · | · | -26 | · | ·
Cc1cc(-c2sccc2Br)nc(-n2cccc2)n1 | 16 | -22 | -17 | 65* | · | 7
CC(C)(C)C1CCc2c(sc3nc(SCC(=O)O)nc(N)c23)C1 (stereo not drawn) | 5 | 105* | 101* | -62 | · | ·
CCC(c1nnnn1Cc1ccco1)N1CCN(c2cc(Cl)ccc2C)CC1 (stereo not drawn) | 11 | -28 | -12 | -9 | 28* | 27*
C[C@@H]1c2ccccc2Cn2cc3c(c21)C(=O)c1cccc(OP(=O)(O)OCc2ccccc2)c1C3=O | 42* | · | · | 25 | · | ·
CCC(CN1CCCC1)NC(=O)Cc1csc(Nc2cccc(C)c2)n1 (stereo not drawn) | 7 | · | · | -70 | · | ·
CC1=NOC(=O)/C1=C\c1ccc(-c2ccccc2Br)o1 | 44* | -20 | -6 | 14 | · | 1
c1ccc(-c2ccccc2OCCOCCN2CCCCC2)cc1 | 4 | -34 | -15 | -11 | 6 | 6
COc1ccc(C(=O)NN(C)c2nc(C(F)(F)F)nc3ccccc23)cc1 | 12 | -16 | -19 | -15 | · | 21*
CCC1CCCCN1c1nc(-c2ccncc2)nc2ccccc12 (stereo not drawn) | 7 | -52 | -24 | 47 | 14 | 11
CCC(=O)Nc1ccc(NC(=O)CSc2nnc(C(C)C)n2CC)cc1 | 13 | · | · | -39 | · | ·
COC(=O)c1ccccc1NC(=O)CN1CCN(C23CC4CC(CC(C4)C2)C3)CC1 | 21 | -127 | -39 | 8 | 64* | 96*
COc1cc(/C=N/NC(=O)c2ccc(COc3ccccc3Cl)o2)cc(Br)c1O | 75* | -4 | -5 | -68 | 2 | 3
COc1cc(C)c(CNC(=O)C2CC(c3cnn(C)c3)=NO2)cc1C(C)C (stereo not drawn) | 6 | · | · | -28 | · | ·
Clc1ccc(N=c2ssnc2Cl)cc1 | 110* | 3 | 2 | -68 | 6 | -1
CC(C)(C)NC(=O)C1CCN(S(=O)(=O)c2cc(Cl)ccc2Cl)CC1 | 10 | · | · | -27 | · | ·
CCOC(=O)c1c(NC(=O)CSc2nnnn2C)sc(C)c1C | 8 | -24 | -17 | 24 | 3 | 0
Cc1nn(C)cc1S(=O)(=O)N1CC(CN2CCOCC2)c2ccccc21 (stereo not drawn) | 5 | · | · | -49 | · | ·
COc1cc(N=c2ssnc2Cl)cc(OC)c1OC | 130* | 0 | 13 | -40 | 4 | -3
O=C1C(Cl)=C(Sc2nnc3c4ccccc4c4ccccc4c3n2)C(=O)c2ccccc21 | 58* | · | · | -46 | · | ·
Cc1ccc(CN(C)C(=O)c2cc(COc3ccc(F)cc3Cl)on2)o1 | 7 | -13 | -18 | -10 | · | 20*
CCOC(=O)C1=C(c2ccccc2)NC(SCC(=O)NC2CCCCC2)=C(C#N)C1c1ccco1 (stereo not drawn) | 71* | -11 | -2 | 27 | 2 | -1
O=C(CN(Cc1ccc(F)cc1)C(=O)c1ccco1)NCc1ccc(F)cc1 | 14 | 2 | -6 | 2 | 7 | 7
O=C(NC(c1ccc(Cl)cc1)c1c(O)ccc2ccccc12)c1ccccc1 (stereo not drawn) | 11 | 41 | 43* | -70 | -6 | -13
Cc1ccc(S(=O)(=O)Nc2ccc(Br)cc2/C=N/n2cnnc2)cc1 | 17 | 49* | 47* | -9 | 1 | -18
CCC(Nc1ncnc2ccc(C)cc12)C(=O)O (stereo not drawn) | 4 | · | · | 13 | · | ·
CC(=O)Nc1ccc(N2CCCCC2)c(C(=O)Nc2cccc(C)c2)c1 | 13 | 11 | -6 | 62* | -1 | -4
